In ChEMBL document CHEMBL2150894, “Synthesis and anti-staphylococcal activity of new 4-diazopyrazole derivatives” (2012):
Values after ≈ are worked out from the molar mass of the structure shown. Active and inactive are the calls of the source. The rule behind the calls is not given here.

How the values were obtained:
Assay type in all cases: functional
[1] = test system: Staphylococcus aureus; assay: Antibacterial activity against Staphylococcus aureus ATCC 29213 assessed as inhibition of biofilm formation at 25 ug/mL
[2] = test system: Staphylococcus epidermidis; assay: Antibacterial activity against Staphylococcus epidermidis RP62A assessed as inhibition of biofilm formation at 25 ug/mL
[3] = test system: Staphylococcus aureus; assay: Antibacterial activity against Staphylococcus aureus ATCC 29213
Method in brief: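 Broth microdilution: twofold serial dilutions of compound (range 50 to 0.001) in Mueller Hinton broth, each well inoculated with bacterial suspension from a 24 h culture containing ~10⁶ cfu/mL. Incubated 37 °C for 24 h.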

[4] = test system: Staphylococcus aureus; assay: Antibacterial activity against methicillin-resistant Staphylococcus aureus ATCC 43866
[5] = test system: Staphylococcus aureus; assay: Antibacterial activity against methicillin-resistant Staphylococcus aureus ATCC 43866 assessed as inhibition of biofilm formation at 25 ug/mL
[6] = test system: Staphylococcus aureus; assay: Antibacterial activity against methicillin-resistant Staphylococcus aureus clinical isolate
[7] = test system: Staphylococcus epidermidis; assay: Antibacterial activity against Staphylococcus epidermidis RP62A
[8] = test system: Staphylococcus aureus; assay: Antibacterial activity against Staphylococcus aureus isolate 712 obtained from veterinary sample after 24 hrs by broth microdilution method; details: isolate 712, 24 h
Method in brief: (§1)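 Broth microdilution in Mueller Hinton broth with twofold serial dilutions spanning 50 to 0.001. Each well received inoculum from a 24 h culture containing about 10⁶ cfu mL⁻¹, then incubated at 37 °C for 24 h. MIC was the lowest concentration whose OD570 matched the broth-only negative control. Veterinary isolates came from milk and food samples (IZS Sicily collection).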

[9] = test system: Staphylococcus aureus; assay: Antibacterial activity against Staphylococcus aureus isolate 722 obtained from veterinary sample after 24 hrs by broth microdilution method; details: isolate 722, 24 h; method in brief: as §1
[10] = test system: Staphylococcus aureus; assay: Antibacterial activity against Staphylococcus aureus ATCC 6538 after 24 hrs by broth microdilution method; details: ATCC 6538, 24 h; method in brief: as §1
[11] = test system: Staphylococcus aureus; assay: Antibacterial activity against Staphylococcus aureus ATCC 25923 after 24 hrs by broth microdilution method; details: ATCC 25923, 24 h; method in brief: as §1
[12] = test system: Staphylococcus aureus; assay: Antibacterial activity against Staphylococcus aureus ATCC 29213 after 24 hrs by broth microdilution method; details: ATCC 29213, 24 h; method in brief: as §1
[13] = test system: Staphylococcus aureus; assay: Antibacterial activity against Staphylococcus aureus isolate 357 obtained from veterinary sample after 24 hrs by broth microdilution method; details: isolate 357, 24 h; method in brief: as §1
[14] = test system: Staphylococcus aureus; assay: Antibacterial activity against Staphylococcus aureus isolate 723 obtained from veterinary sample after 24 hrs by broth microdilution method; details: isolate 723, 24 h; method in brief: as §1
[15] = test system: Staphylococcus aureus; assay: Antibacterial activity against Staphylococcus aureus isolate 708 obtained from veterinary sample after 24 hrs by broth microdilution method; details: isolate 708, 24 h; method in brief: as §1
[16] = test system: Staphylococcus aureus; assay: Antibacterial activity against Staphylococcus aureus isolate 100 obtained from veterinary sample after 24 hrs by broth microdilution method; details: isolate 100, 24 h; method in brief: as §1
[17] = test system: Staphylococcus aureus; assay: Antibacterial activity against Staphylococcus aureus ATCC 29213 by NCCLS method
[18] = test system: Staphylococcus epidermidis; assay: Antibacterial activity against Staphylococcus epidermidis RP62A assessed as inhibition of biofilm formation
[19] = test system: Staphylococcus aureus; assay: Antibacterial activity against Staphylococcus aureus isolate 708 obtained from veterinary sample assessed as inhibition of biofilm formation at 3.1 ug/mL
[20] = test system: Staphylococcus aureus; assay: Antibacterial activity against Staphylococcus aureus ATCC 29213 assessed as inhibition of biofilm formation at 3.1 ug/mL
[21] = test system: Staphylococcus aureus; assay: Antibacterial activity against Staphylococcus aureus ATCC 25923 assessed as inhibition of biofilm formation at 3.1 ug/mL

| MIC [8] [µg/mL] | MIC [9] [µg/mL] | MIC [10] [µg/mL] | MIC [11] [µg/mL] | MIC [12] [µg/mL] | MIC [13] [µg/mL] | MIC [14] [µg/mL] | MIC [15] [µg/mL] | MIC [16] [µg/mL] | Structure (SMILES) | other results |
| --- | --- | --- | --- | --- | --- | --- | --- | --- | --- | --- |
| > 50 | > 50 | > 50 | > 50 | > 50 | > 50 | > 50 | > 50 | > 50 | COc1ccc(NC(=O)[N-]c2c([N+]#N)c(C)nn2C)c([N+](=O)[O-])c1 |  |
| > 50 | > 50 | > 50 | > 50 | > 50 | > 50 | > 50 | > 50 | > 50 | Cc1nn(C)c([N-]C(=O)Nc2ccc(OCc3ccccc3)cc2[N+](=O)[O-])c1[N+]#N |  |
| 1.5 (≈ 5.88 µM) | 6.2 (≈ 24.3 µM) | 3.1 (≈ 12.1 µM) | 6.2 (≈ 24.3 µM) | 3.1 (≈ 12.1 µM) | 1.5 (≈ 5.88 µM) | 3.1 (≈ 12.1 µM) | 6.2 (≈ 24.3 µM) | 3.1 (≈ 12.1 µM) | Cc1nn(C)c([N-]C(=O)Cc2ccccc2)c1[N+]#N | inhibition [19]: inactive; inhibition [20]: inactive; inhibition at 3.1 µg/mL [21]: 45.7% |
| 25 (≈ 76.9 µM) | 3.1 (≈ 9.53 µM) | 6.2 (≈ 19.1 µM) | 6.2 (≈ 19.1 µM) | 6.2 (≈ 19.1 µM) | 6.2 (≈ 19.1 µM) | 3.1 (≈ 9.53 µM) | 6.2 (≈ 19.1 µM) | 3.1 (≈ 9.53 µM) | Cc1nn(C)c([N-]C(=O)Nc2ccc(Cl)c(Cl)c2)c1[N+]#N |  |
| 50 (≈ 173 µM) | 12.5 (≈ 43.1 µM) | 6.2 (≈ 21.4 µM) | 25 (≈ 86.3 µM) | 25 (≈ 86.3 µM) | 1.5 (≈ 5.18 µM) | 3.1 (≈ 10.7 µM) | 12.5 (≈ 43.1 µM) | 6.2 (≈ 21.4 µM) | Cc1nn(C)c([N-]C(=O)Cc2ccc(Cl)cc2)c1[N+]#N |  |
| 3.1 (≈ 10.3 µM) | 3.1 (≈ 10.3 µM) | 6.2 (≈ 20.6 µM) | 6.2 (≈ 20.6 µM) | 6.2 (≈ 20.6 µM) | 3.1 (≈ 10.3 µM) | 100 (≈ 332 µM) | 3.1 (≈ 10.3 µM) | > 100 | Cc1nn(C)c([N-]C(=O)Nc2ccc([N+](=O)[O-])cc2)c1[N+]#N |  |
| 3.1 (≈ 10.7 µM) | 12.5 (≈ 43 µM) | 25 (≈ 86 µM) | 6.2 (≈ 21.3 µM) | 6.2 (≈ 21.3 µM) | 6.2 (≈ 21.3 µM) | 12.5 (≈ 43 µM) | 25 (≈ 86 µM) | 6.2 (≈ 21.3 µM) | Cc1nn(C)c([N-]C(=O)Nc2ccc(Cl)cc2)c1[N+]#N |  |

Second part, the compound before the results:

| Structure (SMILES) | MIC [8] [µg/mL] | MIC [9] [µg/mL] | MIC [10] [µg/mL] | MIC [11] [µg/mL] | MIC [12] [µg/mL] | MIC [13] [µg/mL] | MIC [14] [µg/mL] | MIC [15] [µg/mL] | MIC [16] [µg/mL] | other results |
| --- | --- | --- | --- | --- | --- | --- | --- | --- | --- | --- |
| Cc1nn(C)c([N-]C(=O)c2ccc(Cl)cc2)c1[N+]#N |  |  |  |  |  |  |  |  |  | inhibition at 25 µg/mL [1]: 69.7%; inhibition at 25 µg/mL [2]: 69.7%; MIC [3]: 1.5 µg/mL (≈ 5.44 µM); MIC [4]: 1.5 µg/mL (≈ 5.44 µM); inhibition at 25 µg/mL [5]: 69.7%; MIC [6]: 2 µg/mL (≈ 7.25 µM); MIC [7]: 1.5 µg/mL (≈ 5.44 µM) |
| CO[C@H]1/C=C/O[C@@]2(C)Oc3c(C)c(O)c4c(O)c(c(/C=N/N5CCN(C)CC5)c(O)c4c3C2=O)NC(=O)/C(C)=C\C=C\[C@H](C)[C@H](O)[C@@H](C)[C@@H](O)[C@@H](C)[C@H](OC(C)=O)[C@@H]1C [RIFAMPIN] | 0.3 (≈ 0.365 µM) | 0.6 (≈ 0.729 µM) | 0.015 (≈ 0.0182 µM) | 0.015 (≈ 0.0182 µM) | 0.015 (≈ 0.0182 µM) | 0.015 (≈ 0.0182 µM) | 1.25 (≈ 1.52 µM) | 0.07 (≈ 0.0851 µM) | 0.07 (≈ 0.0851 µM) | MIC [17]: 0.008 µg/mL (≈ 0.00972 µM) |
| Cc1nn(C)c([N-]C(=O)c2ccc(Cl)cc2Cl)c1[N+]#N |  |  |  |  |  |  |  |  |  | MIC [3]: 1.5 µg/mL (≈ 4.84 µM); MIC [4]: 1.5 µg/mL (≈ 4.84 µM); MIC [6]: 2 µg/mL (≈ 6.45 µM); MIC [7]: 1.5 µg/mL (≈ 4.84 µM); inhibition [18]: Active |
| COc1ccc(CC(=O)[N-]c2c([N+]#N)c(C)nn2C)cc1 | 25 (≈ 87.6 µM) | 6.2 (≈ 21.7 µM) | 6.2 (≈ 21.7 µM) | 6.2 (≈ 21.7 µM) | 6.2 (≈ 21.7 µM) | 6.2 (≈ 21.7 µM) | 6.2 (≈ 21.7 µM) | 6.2 (≈ 21.7 µM) | 3.1 (≈ 10.9 µM) | inhibition at 3.1 µg/mL [19]: 25%; inhibition at 3.1 µg/mL [20]: 45.7%; inhibition at 3.1 µg/mL [21]: 38% |
| Cc1nn(C)c([N-]C(=O)c2ccc([N+](=O)[O-])cc2)c1[N+]#N |  |  |  |  |  |  |  |  |  | inhibition at 25 µg/mL [1]: 69.7%; inhibition at 25 µg/mL [2]: 69.7%; MIC [3]: 1.5 µg/mL (≈ 5.24 µM); MIC [4]: 1.5 µg/mL (≈ 5.24 µM); inhibition at 25 µg/mL [5]: 69.7%; MIC [6]: 2 µg/mL (≈ 6.99 µM); MIC [7]: 1.5 µg/mL (≈ 5.24 µM) |
| Cc1nn(C)c([N-]C(=O)Nc2ccccc2)c1[N+]#N | 50 (≈ 195 µM) | 25 (≈ 97.6 µM) | 12.5 (≈ 48.8 µM) | 12.5 (≈ 48.8 µM) | 12.5 (≈ 48.8 µM) | 6.2 (≈ 24.2 µM) | 6.2 (≈ 24.2 µM) | 25 (≈ 97.6 µM) | 12.5 (≈ 48.8 µM) |  |
| CCCCOc1ccc(NC(=O)[N-]c2c([N+]#N)c(C)nn2C)c([N+](=O)[O-])c1 | > 50 | > 50 | > 50 | > 50 | > 50 | > 50 | > 50 | > 50 | > 50 |  |
